Results: ChEMBL document CHEMBL4270646, “Novel antimalarial chloroquine- and primaquine-quinoxaline 1,4-di-N-oxide hybrids: Design, synthesis, Plasmodium life cycle stage profile, and preliminary toxicity studies” (Eur J Med Chem, 2018)
Calls of active or inactive are those of the source. The calls are words filed in the database; no cut-off is given here.

Key:
Plasmodium falciparum = assay: Antiplasmodial activity against chloroquine-sensitive Plasmodium falciparum 3D7 infected in human red blood cells assessed as reduction in parasite growth after 48 hrs by Hoechst 33342 staining based flow cytometric analysis; format: functional, organism-based; conditions: 3D7, 48 h
Procedure, shortened: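 Ring-stage cultures (>80% rings) at 1% parasitaemia in A+ human erythrocytes, 2% haematocrit. Medium RPMI 1640 with 10% A+ serum, 37°C, 5% CO2/5% O2. Compounds in DMSO at 1.56–100 µg/mL final, DMSO ≤1%. After 48 h, cells stained with Hoechst 33342 and 1×10^4 counted by flow cytometry. IC50 from logistic dose-response regression; three independent experiments in triplicate.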

[1] = Selectivity index, ratio of CC50 for human HepG2 cells to IC50 for multidrug-resistant Plasmodium falciparum […]; format: toxicity; conditions: read-out: Ratio CC50/IC50
Procedure, shortened: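 Selectivity index = HepG2 CC50 / FCR-3 IC50. CC50 from MTT assay after 48 h exposure, A550. IC50 from 48 h Hoechst 33342 flow-cytometry assay.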

Plasmodium yoelii [2] = assay: Antiplasmodial activity against GFP-harboring Plasmodium yoelii sporozoites infected in human HepG2 cells expressing CD81 assessed as reduction in parasite growth treated every 24 hrs by DAPI staining-based fluorescence microscopic analysis; format: functional, organism-based; conditions: HepG2, 24 h
Procedure, shortened: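 Collagen-coated wells seeded with HepG2 (P. berghei), HepG2-CD81 (P. yoelii) or primary human hepatocytes (P. falciparum). Sporozoites added: 5×10^3 to 1×10^4 per well to the cell lines, 2.5×10^4 per well to hepatocytes. Compounds given at infection: top 10 µg/mL plus seven serial dilutions, renewed at 3 h and then every 24 h. Cultures grown 40 h (cell lines) or 8 days (hepatocytes) at 37°C. Methanol-fixed, HSP70 immunolabelled, DAPI counterstained. IC50 from logistic regression; triplicate.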

[3] = Cytotoxicity against human primary hepatocytes assessed as reduction in cell viability after 48 hrs by MTT assay; format: cell-based, Hepatocyte
Procedure, shortened: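 Cells seeded at 2 × 10^5 per well and allowed 24 h at 37°C, 5% CO2 to form a monolayer. Dilutions added in triplicate and incubated 48 h. MTT (2 mg/mL) then added for 4 h, followed by DMSO for 20 min at room temperature. Absorbance read at 550 nm; DMSO diluent and untreated cells served as negative controls. CC50 derived from the curve.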

[4] = Selectivity index, ratio of CC50 for human HepG2 cells expressing CD81 to IC50 for GFP-expressing Plasmodium yoelii sporozoites; format: toxicity; conditions: read-out: Ratio CC50/IC50
Procedure, shortened: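 Selectivity index = CC50 (matching cell) / IC50 (matching parasite). Cell–parasite pairs: HepG2-CD81 with P. yoelii, HepG2 with P. berghei, human hepatocytes with P. falciparum.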

Plasmodium yoelii [5] = assay: Antiplasmodial activity against Plasmodium yoelii 17XNL sporozoites infected in BALB/c mouse assessed as incident of decrease in peripheral blood parasite levels at 100 mg/kg, po measured at day 1 by […] relative to control; format: functional; set-up: scale not given: the % may be the effect or the level left
Procedure, shortened: (§1)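 BALB/c mice (6-8 weeks, 20-23 g), n=4 per hybrid group and n=5 per control. Dosed orally at 100 mg/kg (100 µL) on days -1, 0, +1 and +2. Vehicle was DMSO 100%; primaquine diphosphate given at 30 mg/kg daily. On day 0, 5 x 10^3 cryopreserved P. yoelii 17XNL sporozoites injected i.v. Parasitaemia read by Giemsa smear and SYBR Green flow cytometry. Groups compared by Kruskal-Wallis test.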

Plasmodium yoelii [6] = assay: Antiplasmodial activity against Plasmodium yoelii 17XNL sporozoites infected in BALB/c mouse assessed as decrease in peripheral blood parasite levels at 100 mg/kg, po measured at day 5 by […]; format: functional, organism-based; procedure, shortened: as §1
Plasmodium yoelii [7] = assay: Antiplasmodial activity against Plasmodium yoelii 17XNL sporozoites infected in BALB/c mouse assessed as pre-patent time period of parasitaemia at 100 mg/kg, po measured at day 4 by […]; format: functional; procedure, shortened: as §1
Plasmodium berghei [8] = assay: (§2) Antiplasmodial activity against GFP-expressing gametocytes of Plasmodium berghei sporozoites in Anopheles stephensi mosquitoes feeded on blood from infected Swiss mouse assessed as reduction in number of oocysts in mosquito midgut at 100 mg/kg, ip pretreated for 1.5 hrs followed by blood feeding of mosquito and measured at 8 days post mosquitoes infection by fluorescence microscopic method relative to control; format: functional; set-up: scale not given: the % may be the effect or the level left
Procedure, shortened: (§3)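 Swiss mice (female, 6 weeks) infected i.p. with PbGFP-infected red cells (200 µL, 3000 parasites/µL). Gametocytes monitored 4 days by Giemsa smear and exflagellation. Hybrid given i.p. at 100 mg/kg in DMSO 1.5 h before A. stephensi fed 1 h on mice with 1% gametocytes. Controls were untreated and DMSO-treated mice. Thirty mosquitoes per group dissected after 8 days. Midgut oocysts counted by fluorescence microscopy against control mosquitoes taken as 100%.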

Plasmodium berghei [9] = assay: as §2, with “in” for “in number of oocysts in”, “infection” for “midgut”; format: functional; set-up: scale not given: the % may be the effect or the level left; procedure, shortened: as §3
Mus musculus [10] = assay: Acute toxicity in BALB/c mouse assessed as appearance of normal coloured mucosa at 300 to 500 mg/kg, po administered as single dose measured every day for 14 days; format: organism-based; conditions: in vivo, 336 h
Procedure, shortened: (§4)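 Female BALB/c mice, 6-8 weeks old, 20-23 g, in groups of three. Single oral dose of 300 or 500 mg/kg; vehicle DMSO 100% given to controls. Mice watched for signs of toxicity for 4 h after dosing. Physical appearance, injury, pain and illness recorded daily for 14 days. Euthanasia in a CO2 chamber on day 14 or earlier if suffering.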

Mus musculus [11] = assay: Acute toxicity in BALB/c mouse assessed as necrosis of liver at 500 mg/kg, po administered as single dose measured at day 14 by haematoxylin and eosin staining based microscopic analysis; format: organism-based; conditions: in vivo
Procedure, shortened: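 Female BALB/c mice, groups of three, single oral dose; vehicle DMSO 100% for controls. Mice euthanised with CO2 on day 14, or earlier if suffering. Gross necropsy performed. Spleen, liver and kidney fixed in formaldehyde 37%, stained with haematoxylin and eosin and examined by light microscopy.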

Mus musculus [12] = assay: Acute toxicity in BALB/c mouse assessed as effect on creatinine level at 300 to 500 mg/kg, po administered as single dose measured at day 14; format: organism-based; conditions: in vivo
Mus musculus [13] = assay: Acute toxicity in BALB/c mouse assessed as effect on total bilirubin level at 300 to 500 mg/kg, po administered as single dose measured at day 14; format: organism-based; conditions: in vivo
Mus musculus [14] = assay: Acute toxicity in BALB/c mouse assessed as behavioral changes at 300 mg/kg, po administered as single dose measured every day for 14 days; format: organism-based; conditions: in vivo, 336 h; procedure, shortened: as §4
[15] = Genotoxicity in Salmonella typhimurium TA1535 harboring pSK1002 assessed as umu gene induction at 0.001 to 0.063 mg/ml after 4 hrs in absence of Sprague-Dawley rat liver S9 fraction by beta-galactosidase reporter gene assay relative to control; format: toxicity, organism-based; conditions: salmonella enterica subsp. enterica serovar typhimurium; read-out: FC
Procedure, shortened: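 SOS/umu test, 4 h at 37°C, with S9 mix or PBS. Positive controls 4-NQO (2.5 µg/mL final, no S9) and 2-AA (0.0125 mg/mL final, with S9). Aliquots incubated with ONPG 0.9 mg/mL in B-buffer for 30 min at 28°C, then stopped with 1 M Na2CO3. Activity calculated as A420/A600. Induction factor is the ratio to the DMSO control; genotoxic if ≥2 at ≥80% survival.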

In the case of `COc1cc(NC(C)CCCNC(=O)c2c(C)[n+]([O-])c3ccccc3[n+]2[O-])c2ncccc2c1` (stereo unspecified), the IC50 (Plasmodium falciparum) is reported as 67.2 µM, the selectivity ratio [1] is reported as 0.58 and the IC50 (Plasmodium yoelii [2]) is reported as 1.39 µM. For the same compound, the CC50 at 48 h [3] was > 213 µM, the selectivity ratio [4] was 153 and the Activity (Plasmodium yoelii [5]) was 25%. For the same compound, the Activity (Plasmodium yoelii [6]) was “Active”, the Time (Plasmodium yoelii [7]) was 24 h and the Activity (Plasmodium berghei [8]) was 92%. For the same compound, the Activity (Plasmodium berghei [9]) was 20%, the Activity (Mus musculus [10]) was “Non-Toxic” and the Activity (Mus musculus [11]) was “Non-Toxic”. The Activity (Mus musculus [12]) was “Non-Toxic”, the Activity (Mus musculus [13]) was “Non-Toxic” and the Activity (Mus musculus [14]) was “Non-Toxic”. The fold induction at 4 h [15] was < 2.
